Laboratory results taken from ChEMBL document CHEMBL4265991 (Bioorg Med Chem, 2018).
≈ marks a conversion by molar mass, not a printed value.

Columns and labels:
[1] = molecular target: Inosine-5'-monophosphate dehydrogenase 2 (Homo sapiens, UniProt P12268); experiment: Inhibition of recombinant human His-tagged IMPDH2 expressed in Escherichia coli BL21 (DE3) using IMP as substrate in presence of NAD
Candida albicans = experiment: Antifungal activity against Candida albicans after 24 hrs by OD530 reading based two fold serial dilution method
[2] = Cytotoxicity against HEK293 cells after 24 hrs by resazurin dye-based fluorescence analysis; assay type: cell-based; conditions: human
How it was run: (§1)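 Cells seeded at 3000 per well in DMEM with 10% FBS. Compound […], applied as a 2-fold dilution series mixed directly with the cells. Incubated 24 h at 37 °C in 5% CO2, then 10 µM resazurin was added for 3 h. Fluorescence read at ex/em 560/590 nm. DMSO served as negative control.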

[3] = molecular target: Inosine-5'-monophosphate dehydrogenase 1 (Homo sapiens, UniProt P20839); experiment: Inhibition of recombinant human His-tagged IMPDH1 expressed in Escherichia coli BL21 (DE3) using IMP as substrate in presence of NAD
How it was run: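 His-tag-cleaved human IMPDH from E. coli BL21(DE3) pLysS at 0.2 µM. NAD 100 µM, IMP 125 µM; reaction started with IMP. NADH followed at 340 nm. Compounds tested 30 to 0.93 µM. IC50 from variable-slope fit normalized to no-inhibitor and 20 µM MPA controls; n ≥ 3.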

[4] = Cytotoxicity against human HepG2 cells after 24 hrs by resazurin dye-based fluorescence analysis; assay type: cell-based; how it was run: as §1
[5] = molecular target: Inosine-5'-monophosphate dehydrogenase (Cryptococcus neoformans var. neoformans serotype D (strain JEC21 /ATCC MYA-565) (Filobasidiella neoformans), UniProt Q5KP44); experiment: Inhibition of recombinant Cryptococcus neoformans His-tagged IMPDH expressed in Escherichia coli BL21 (DE3) using IMP as substrate in presence of NAD
How it was run: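 Recombinant C. neoformans IMPDH (E. coli BL21(DE3) pLysS) at 0.2 µM. IMP and NAD each 500 µM; reaction started with IMP. NADH followed at 340 nm. Compounds tested 20 to 0.02 µM. % activity normalized to no-inhibitor and 20 µM MPA controls, fitted by variable-slope dose-response; n ≥ 3.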

Cryptococcus neoformans = experiment: Antifungal activity against Cryptococcus neoformans after 24 hrs by two fold serial dilution method
[6] = Drug metabolism in DTT containing buffer assessed as formation of 5-phenyl-1,3,4-oxadiazole-2-thiol by LC-MS analysis; assay type: physicochemical
[7] = Drug level in DTT containing buffer treated with 3-((5-Phenyl-1,3,4-oxadiazol-2-yl)thio)benzo[b]thiophene-1,1-dioxide by LC-MS analysis; assay type: physicochemical

Chain of Inosine-5'-monophosphate dehydrogenase 1 (P20839 whole entry): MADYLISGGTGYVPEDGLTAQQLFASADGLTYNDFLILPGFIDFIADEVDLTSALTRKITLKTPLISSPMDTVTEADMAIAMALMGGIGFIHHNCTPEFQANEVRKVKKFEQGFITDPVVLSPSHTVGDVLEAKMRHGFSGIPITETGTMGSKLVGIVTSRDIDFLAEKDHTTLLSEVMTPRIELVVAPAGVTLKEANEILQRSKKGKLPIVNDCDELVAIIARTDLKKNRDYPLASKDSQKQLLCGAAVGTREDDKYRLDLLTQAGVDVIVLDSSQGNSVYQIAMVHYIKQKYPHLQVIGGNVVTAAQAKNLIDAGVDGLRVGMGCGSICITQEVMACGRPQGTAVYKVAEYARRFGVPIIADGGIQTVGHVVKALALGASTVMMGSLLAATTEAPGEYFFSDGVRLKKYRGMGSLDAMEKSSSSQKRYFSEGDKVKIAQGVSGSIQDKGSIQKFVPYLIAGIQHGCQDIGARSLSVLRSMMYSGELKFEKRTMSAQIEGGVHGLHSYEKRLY
Chain of Inosine-5'-monophosphate dehydrogenase (Q5KP44 whole entry): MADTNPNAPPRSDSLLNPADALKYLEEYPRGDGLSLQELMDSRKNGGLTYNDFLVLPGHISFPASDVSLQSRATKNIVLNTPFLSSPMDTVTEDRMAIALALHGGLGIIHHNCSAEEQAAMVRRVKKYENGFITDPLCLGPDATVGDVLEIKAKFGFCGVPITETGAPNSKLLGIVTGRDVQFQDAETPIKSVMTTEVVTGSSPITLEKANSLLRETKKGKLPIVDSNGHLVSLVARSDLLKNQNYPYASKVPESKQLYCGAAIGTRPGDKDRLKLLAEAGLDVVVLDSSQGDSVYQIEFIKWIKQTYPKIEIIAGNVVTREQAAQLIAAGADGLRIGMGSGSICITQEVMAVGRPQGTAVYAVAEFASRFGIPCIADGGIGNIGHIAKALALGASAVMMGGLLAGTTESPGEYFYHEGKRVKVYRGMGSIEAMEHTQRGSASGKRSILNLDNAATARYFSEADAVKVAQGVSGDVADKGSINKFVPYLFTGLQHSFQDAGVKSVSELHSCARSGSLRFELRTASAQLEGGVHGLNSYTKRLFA

| Compound | IC50 [1] [µM] | MIC (Candida albicans) [µM] | CC50 at 24 h [2] [µM] | IC50 [3] [µM] | CC50 at 24 h [4] [µM] | IC50 [5] [µM] | MIC (Cryptococcus neoformans) [µM] | Drug metabolism [6] | Drug metabolism [7] |
| --- | --- | --- | --- | --- | --- | --- | --- | --- | --- |
| COc1cccc(-c2nnc(SC3=CS(=O)(=O)c4ccccc43)o2)c1 | 1.2 | 172 (≈ 64.1 µg/mL) | 3 | 4.3 | 20 | 0.15 | 8 (≈ 2.98 µg/mL) |  |  |
| COc1c(C)c2c(c(O)c1C/C=C(\C)CCC(=O)O)C(=O)OC2 [MYCOPHENOLIC ACID] |  |  |  | 0.26 |  | 0.12 |  |  |  |
| O=S1(=O)C=C(Sc2nnc(-c3ccccc3)o2)c2ccccc21 | 2.1 | 6 (≈ 2.05 µg/mL) | 3 | 5.6 | 20 | 0.37 | 6 (≈ 2.05 µg/mL) | Metabolite_Detected |  |
| COc1ccccc1-c1nnc(SC2=CS(=O)(=O)c3ccccc32)o1 | 3.2 | 172 (≈ 64.1 µg/mL) | 3 | 9.9 | 16 | 0.48 | 64 (≈ 23.8 µg/mL) |  |  |
| COC(=O)c1ccc(-c2nnc(SC3=CS(=O)(=O)c4ccccc43)o2)cc1 | > 30 | > 160 | 4 | > 30 | 18 | 0.34 | 60 (≈ 24 µg/mL) |  |  |
| O=S1(=O)C=C(Sc2nnc(-c3ccc(Cl)cc3)o2)c2ccccc21 | 1.5 | 167 (≈ 62.9 µg/mL) | 3 | 11.1 | 22 | 0.49 | 16 (≈ 6.03 µg/mL) |  |  |
| O=S1(=O)C=C(Sc2nnc(-c3cccc(Cl)c3)o2)c2ccccc21 | 1.6 | 167 (≈ 62.9 µg/mL) | 6 | 10.1 | 27 | 0.4 | 6 (≈ 2.26 µg/mL) |  |  |
| Cc1ccc(-c2nnc(SC3=CS(=O)(=O)c4ccccc43)o2)cc1 | 5.7 | 90 (≈ 32.1 µg/mL) | 3 | 20.3 | 31 | 0.41 | 22 (≈ 7.84 µg/mL) |  |  |
| OC(Cn1cncn1)(Cn1cncn1)c1ccc(F)cc1F [FLUCONAZOLE] |  | 8 (≈ 2.45 µg/mL) |  |  |  |  | 0.3 (≈ 0.0919 µg/mL) |  |  |
| Nc1ccc(-c2nnc(SC3=CS(=O)(=O)c4ccccc43)o2)cc1 | 4.5 | > 179 | 4 | 13.8 | 24 | 1.01 | 33 (≈ 11.8 µg/mL) |  |  |
| O=S1(=O)C=C(Sc2nnc(-c3ccccc3Cl)o2)c2ccccc21 | 1.2 | 167 (≈ 62.9 µg/mL) | 4 | 7.2 | 25 | 0.23 | 6 (≈ 2.26 µg/mL) |  |  |
| S=c1[nH]nc(-c2ccccc2)o1 |  |  |  |  |  |  |  |  | Metabolite_Detected |
| O=S1(=O)C=C(Sc2nnc(C3CCCCC3)o2)c2ccccc21 | 2.2 | 46 (≈ 16 µg/mL) | 3 | 7.6 | 15 | 0.67 | 7 (≈ 2.44 µg/mL) |  |  |
| C[C@@H]1[C@H](O)[C@@H](C)/C=C/C=C/C=C/C=C/C=C/C=C/C=C/[C@H](O[C@@H]2O[C@H](C)[C@@H](O)[C@H](N)[C@@H]2O)C[C@@H]2O[C@](O)(C[C@@H](O)C[C@@H](O)[C@H](O)CC[C@@H](O)C[C@@H](O)CC(=O)O[C@H]1C)C[C@H](O)[C@H]2C(=O)O [AMPHOTERICIN B] |  | 0.18 (≈ 0.166 µg/mL) |  |  |  |  | 0.25 (≈ 0.231 µg/mL) |  |  |
| CC(=O)Nc1ccc(-c2nnc(SC3=CS(=O)(=O)c4ccccc43)o2)cc1 | 4.4 | > 160 | 4 | 20.4 | 31 | 0.16 | > 160 |  |  |
| O=S1(=O)C=C(Sc2nnc(-c3ccncc3)o2)c2ccccc21 | 2.1 | 6 (≈ 2.06 µg/mL) | 4 | 8.6 | 17 | 0.76 | 9 (≈ 3.09 µg/mL) |  |  |
| COc1ccc(-c2nnc(SC3=CS(=O)(=O)c4ccccc43)o2)cc1 | > 30 | 172 (≈ 64.1 µg/mL) | 2 | > 30 | 22 | 1.7 | 172 (≈ 64.1 µg/mL) |  |  |
| O=S1(=O)C=C(Sc2nnc(-c3ccccn3)o2)c2ccccc21 | 4.2 | 4 (≈ 1.37 µg/mL) | 5 | 13.2 | 24 | 1.06 | 6 (≈ 2.06 µg/mL) |  |  |
| O=S1(=O)C=C(Sc2nnc(-c3cccnc3)o2)c2ccccc21 | 2.6 | 4 (≈ 1.37 µg/mL) | 4 | 6.3 | 14 | 0.59 | 4 (≈ 1.37 µg/mL) |  |  |
